Data taken from ChEMBL document CHEMBL4715736, “Identification of anticancer agents based on the thieno[2,3-b]pyridine and 1H-pyrazole molecular scaffolds” (2016).

Tests used:
Assay type in all cases: functional
Details in all cases: read-out: Activity
HL-60(TB) = assay: Growth inhibition of human HL-60(TB) cells assessed as cell growth at 10 uM incubated for 48 hrs by sulforhodamine B assay relative to control
In short: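 Screened by the NCI Developmental Therapeutics Program on its panel of 60 human tumour cell lines. Compounds were first tested at a single 10 µM dose, and compounds active there went to dose-response curves. Growth is expressed relative to untreated control (100%). GI50 (50% of maximal proliferation inhibition) and TGI (total growth inhibition) were derived from the dose-response data.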

MOLT-4 = assay: Growth inhibition of human MOLT-4 cells assessed as cell growth at 10 uM incubated for 48 hrs by sulforhodamine B assay relative to control
In short: (§1)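 Submitted to the NCI Developmental Therapeutics Program for the NCI60 human tumour cell line panel. First screen at a single 10 µM concentration. Read-out is growth relative to untreated control cells set at 100%.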

A549 = assay: Growth inhibition of human A549/ATCC cells assessed as cell growth at 10 uM incubated for 48 hrs by sulforhodamine B assay relative to control
In short: (§2)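 NCI Developmental Therapeutics Program NCI60 panel. Compounds that were active in the 10 µM one-dose screen went on to dose–response testing. Growth at each concentration is expressed relative to untreated control (100%). GI50 (concentration giving 50% of maximal inhibition of proliferation) and TGI (concentration giving total growth inhibition) were derived from the curves.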

HOP-92 = assay: Growth inhibition of human HOP-92 cells assessed as cell growth at 10 uM incubated for 48 hrs by sulforhodamine B assay relative to control; in short: as §1
NCI-H460 = assay: Growth inhibition of human NCI-H460 cells assessed as cell growth at 10 uM incubated for 48 hrs by sulforhodamine B assay relative to control; in short: as §1
COLO 205 = assay: Growth inhibition of human COLO 205 cells assessed as cell growth at 10 uM incubated for 48 hrs by sulforhodamine B assay relative to control; in short: as §2
HCC 2998 = assay: Growth inhibition of human HCC 2998 cells assessed as cell growth at 10 uM incubated for 48 hrs by sulforhodamine B assay relative to control; in short: as §2
HCT-116 = assay: Growth inhibition of human HCT-116 cells assessed as cell growth at 10 uM incubated for 48 hrs by sulforhodamine B assay relative to control; in short: as §1
HCT-15 = assay: Growth inhibition of human HCT-15 cells assessed as cell growth at 10 uM incubated for 48 hrs by sulforhodamine B assay relative to control; in short: as §1
KM12 = assay: Growth inhibition of human KM12 cells assessed as cell growth at 10 uM incubated for 48 hrs by sulforhodamine B assay relative to control; in short: as §1
SF-539 = assay: Growth inhibition of human SF-539 cells assessed as cell growth at 10 uM incubated for 48 hrs by sulforhodamine B assay relative to control
In short: (§3)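 Run by the NCI Developmental Therapeutics Program as part of its 60-line human tumour panel. Each compound tested at a single 10 µM dose. Growth expressed as % relative to untreated control cells (100%).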

SNB-19 = assay: Growth inhibition of human SNB-19 cells assessed as cell growth at 10 uM incubated for 48 hrs by sulforhodamine B assay relative to control; in short: as §3
U-251 = assay: Growth inhibition of human U-251 cells assessed as cell growth at 10 uM incubated for 48 hrs by sulforhodamine B assay relative to control; in short: as §3
Malme-3M = assay: Growth inhibition of human Malme-3M cells assessed as cell growth at 10 uM incubated for 48 hrs by sulforhodamine B assay relative to control; in short: as §1
M14 = assay: Growth inhibition of human M14 cells assessed as cell growth at 10 uM incubated for 48 hrs by sulforhodamine B assay relative to control; in short: as §1
MDA-MB-435 = assay: Growth inhibition of human MDA-MB-435 cells assessed as cell growth at 10 uM incubated for 48 hrs by sulforhodamine B assay relative to control; in short: as §1
SK-MEL-5 = assay: Growth inhibition of human SK-MEL-5 cells assessed as cell growth at 10 uM incubated for 48 hrs by sulforhodamine B assay relative to control; in short: as §3
OVCAR-4 = assay: Growth inhibition of human OVCAR-4 cells assessed as cell growth at 10 uM incubated for 48 hrs by sulforhodamine B assay relative to control; in short: as §3
OVCAR-8 = assay: Growth inhibition of human OVCAR-8 cells assessed as cell growth at 10 uM incubated for 48 hrs by sulforhodamine B assay relative to control; in short: as §3
NCI/ADR-RES = assay: Growth inhibition of human NCI/ADR-RES cells assessed as cell growth at 10 uM incubated for 48 hrs by sulforhodamine B assay relative to control; in short: as §1
786-0 = assay: Growth inhibition of human 786-0 cells assessed as cell growth at 10 uM incubated for 48 hrs by sulforhodamine B assay relative to control; in short: as §2
A498 = assay: Growth inhibition of human A498 cells assessed as cell growth at 10 uM incubated for 48 hrs by sulforhodamine B assay relative to control; in short: as §2
ACHN = assay: Growth inhibition of human ACHN cells assessed as cell growth at 10 uM incubated for 48 hrs by sulforhodamine B assay relative to control
In short: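 NCI Developmental Therapeutics Program NCI60 human tumour cell line panel, one-dose primary screen with every compound at 10 µM. Growth is expressed as % of untreated control cells (100%).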

RXF 393 = assay: Growth inhibition of human RXF 393 cells assessed as cell growth at 10 uM incubated for 48 hrs by sulforhodamine B assay relative to control; in short: as §3
SN12C = assay: Growth inhibition of human SN12C cells assessed as cell growth at 10 uM incubated for 48 hrs by sulforhodamine B assay relative to control; in short: as §3
UO-31 = assay: Growth inhibition of human UO-31 cells assessed as cell growth at 10 uM incubated for 48 hrs by sulforhodamine B assay relative to control; in short: as §3
PC-3 = assay: Growth inhibition of human PC-3 cells assessed as cell growth at 10 uM incubated for 48 hrs by sulforhodamine B assay relative to control; in short: as §3
DU-145 = assay: Growth inhibition of human DU-145 cells assessed as cell growth at 10 uM incubated for 48 hrs by sulforhodamine B assay relative to control; in short: as §2
MCF7 = assay: Growth inhibition of human MCF7 cells assessed as cell growth at 10 uM incubated for 48 hrs by sulforhodamine B assay relative to control; in short: as §1
T47D = assay: Growth inhibition of human T47D cells assessed as cell growth at 10 uM incubated for 48 hrs by sulforhodamine B assay relative to control; in short: as §3
MDA-MB-468 = assay: Growth inhibition of human MDA-MB-468 cells assessed as cell growth at 10 uM incubated for 48 hrs by sulforhodamine B assay relative to control; in short: as §1
SF-295 = assay: Growth inhibition of human SF-295 cells assessed as cell growth at 10 uM incubated for 48 hrs by sulforhodamine B assay relative to control; in short: as §3
OVCAR-3 = assay: Growth inhibition of human OVCAR-3 cells assessed as cell growth at 10 uM incubated for 48 hrs by sulforhodamine B assay relative to control; in short: as §3

| SMILES | growth at 10 µM (HL-60(TB)) [%] | growth at 10 µM (MOLT-4) [%] | growth at 10 µM (A549) [%] | growth at 10 µM (HOP-92) [%] | growth at 10 µM (NCI-H460) [%] | growth at 10 µM (COLO 205) [%] | growth at 10 µM (HCC 2998) [%] | growth at 10 µM (HCT-116) [%] | growth at 10 µM (HCT-15) [%] | growth at 10 µM (KM12) [%] | growth at 10 µM (SF-539) [%] | growth at 10 µM (SNB-19) [%] | growth at 10 µM (M14) [%] | growth at 10 µM (MDA-MB-435) [%] | growth at 10 µM (SK-MEL-5) [%] | growth at 10 µM (OVCAR-8) [%] | growth at 10 µM (NCI/ADR-RES) [%] | growth at 10 µM (786-0) [%] | growth at 10 µM (A498) [%] | growth at 10 µM (ACHN) [%] | other results |
| --- | --- | --- | --- | --- | --- | --- | --- | --- | --- | --- | --- | --- | --- | --- | --- | --- | --- | --- | --- | --- | --- |
| O=S(=O)(c1ccc(Br)cc1)n1ccc(-c2ccc(OCCCF)cc2)n1 | 95.7 | 75.8 | 75.7 | 74.1 | 90.1 | 102 | 90.3 | 78.7 | 86.4 | 104 | 90.2 | 95.5 | 97.1 | 98.2 | 75.4 | 95.1 | 78.9 | 85.3 | 91.1 | 94.1 | growth at 10 µM (U-251): 90.7%; growth at 10 µM (Malme-3M): 89%; growth at 10 µM (OVCAR-4): 71.1%; growth at 10 µM (RXF 393): 92.7%; growth at 10 µM (SN12C): 87%; growth at 10 µM (UO-31): 69.1%; growth at 10 µM (PC-3): 79.5%; growth at 10 µM (DU-145): 102%; growth at 10 µM (MCF7): 75.6%; growth at 10 µM (T47D): 72.6%; growth at 10 µM (MDA-MB-468): 39.8% |
| Nc1c(C(=O)N(c2ccccc2)c2ccccc2)sc2nc3c(cc12)C(=O)CCC3 | 105 | 102 | 90.2 | 103 | 99.9 | 109 | 116 | 94.2 | 89.5 | 79 | 81.7 | 104 | 94.2 | 110 | 102 | 105 | 101 | 104 | 76.3 | 110 | growth at 10 µM (SF-295): 107%; growth at 10 µM (OVCAR-3): 107%; growth at 10 µM (RXF 393): 111%; growth at 10 µM (SN12C): 101%; growth at 10 µM (UO-31): 87%; growth at 10 µM (PC-3): 103%; growth at 10 µM (DU-145): 68.6%; growth at 10 µM (MCF7): 99.6%; growth at 10 µM (T47D): 99.5%; growth at 10 µM (MDA-MB-468): 106% |
| CC(=O)c1ccc2c(N)c(C(=O)Nc3ccccc3)sc2n1 | 108 | 107 | 89 | 74 | 101 | 105 | 106 | 108 | 96.7 | 110 | 97 | 105 | 109 | 106 | 98.5 | 100 | 103 | 97.9 | 70.3 | 102 | growth at 10 µM (SF-295): 108%; growth at 10 µM (OVCAR-3): 119%; growth at 10 µM (OVCAR-4): 84.2%; growth at 10 µM (RXF 393): 100%; growth at 10 µM (SN12C): 110%; growth at 10 µM (UO-31): 103%; growth at 10 µM (PC-3): 97.4%; growth at 10 µM (DU-145): 107%; growth at 10 µM (MCF7): 96.8%; growth at 10 µM (T47D): 93.7%; growth at 10 µM (MDA-MB-468): 87.4% |
